In general, IC50 refers to the concentration that gives 50% inhibition. Lower therefore signals greater potency.

Drawing on ChEMBL document CHEMBL2346613, “Synthesis of indazole based diarylurea derivatives and their antiproliferative activity against tumor cell lines” (Bioorg Med Chem Lett, 2013), this text covers IC50 and Activity for 14 compounds.

The subject of one data set is MDA-MB-231. Description: Cytotoxicity against human MDA-MB-231 cells after 72 hrs by MTT assay. The class given is functional, cell-based. Particulars: MDA-MB-231, 72 h. The method in brief:
(§1)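 Cells were kept in RPMI-1640 or DMEM with 10% heat-inactivated FBS, penicillin–streptomycin, 2 mM glutamine and 10 mM HEPES at 37 °C, 5% CO2. They were trypsinized, seeded at 3 × 10³ per well and allowed 24 h before exposure to a range of concentrations for 72 h. MTT (5 mg/mL stock) was added for 4 h, absorbance read at 570 nm, and IC50 calculated.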
(Tetrazolium assays rely on reduction of a dye to a coloured formazan, in cell work by metabolically active cells.)

The subject of data set [1] is Mus musculus. Description: Acute toxicity against mouse at 2000 mg/kg, po administered as single dose. The format is organism-based. Also on record: dose 2000 mg/kg, route oral. Particulars: in vivo. Summed up:
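Mice received one oral dose, and the read-out was any sign of toxicity. The highest dose given without signs was recorded as the tolerated single oral dose.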

The test system of a further data set is Bel-7402. Briefly: Cytotoxicity against human Bel7402 cells after 72 hrs by MTT assay. Particulars: Bel-7402, 72 h. The class given is functional, cell-based. Summed up:
as §1

Another data set concerns SGC-7901. Briefly: Cytotoxicity against human SGC7901 cells after 72 hrs by MTT assay. The class given is functional, cell-based. Conditions: SGC-7901, 72 h. Summed up: as §1
The subject of another data set is HepG2. Briefly: Cytotoxicity against human HepG2 cells after 72 hrs by MTT assay. The format is functional, cell-based. Conditions: HepG2, 72 h. The method in brief: as §1
Another data set has as its system HT-29. Briefly: Cytotoxicity against human HT-29 cells after 72 hrs by MTT assay. The format is functional, cell-based. Conditions: HT-29, 72 h. Summed up: as §1
The next data set deals with LoVo. Description: Cytotoxicity against human LoVo cells after 72 hrs by MTT assay. The format is functional, cell-based. The method in brief:
as §1

Another data set deals with OS-RC-2. Briefly: Cytotoxicity against human OS-RC2 cells after 72 hrs by MTT assay. The class given is functional, cell-based. Conditions: OS-RC-2, 72 h. The method in brief: as §1
The test system of another data set is A549. Briefly: Cytotoxicity against human A549 cells after 72 hrs by MTT assay. Conditions: A549, 72 h. The format is functional, cell-based. Summed up:
as §1

In a further data set the test system is NCI-H460. Briefly: Cytotoxicity against human NCI-H460 cells after 72 hrs by MTT assay. The format is functional, cell-based. Particulars: NCI-H460, 72 h. Summed up: as §1
For data set [2], the system named is Mus musculus. Description: Toxicity against mouse at 1460 mg/kg, po administered as single dose. The class given is organism-based. Details: dose 1460 mg/kg, route oral. Conditions: in vivo. Summed up:
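Acute toxicity was tested in mice by a single oral dose, with doses up to 2000 mg/kg. Animals were watched for any sign of toxicity.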

The structures appear in SMILES notation.

For `O=C(Nc1ccc(-n2ncc3c(C(F)(F)F)cccc32)cc1)Nc1ccc(Cl)c(C(F)(F)F)c1`, the IC50 was 2000 nM with MDA-MB-231; 16 µM in the data set with Bel-7402; above 32 µM with SGC-7901; 8 µM with HepG2; 2.9 µM with HT-29; 3 µM with LoVo. Further, the IC50 in the data set with OS-RC-2 was above 32 µM; in the data set on A549, 3 µM; in the data set with NCI-H460, 1600 nM. The Activity entry with Mus musculus [1] is listed as “Non-toxic”.
On to `O=C(Nc1ccc(-n2ncc3c(Cl)cccc32)cc1)Nc1ccc(Cl)c(C(F)(F)F)c1`, for which the concentration for half-maximal inhibition (IC50) in the data set with MDA-MB-231 is 1600 nM; in the data set with Bel-7402, 2 µM; in the data set on SGC-7901 it was 4.6 µM; in the data set on HepG2, 1.9 µM; in the data set on HT-29, 4.6 µM; in the data set on LoVo it was 3.6 µM. For the same compound, the values for the IC50 with OS-RC-2, in the data set with A549 and in the data set with NCI-H460 were 3.1 µM, 3.1 µM and 1300 nM, respectively. Also, the Activity result with Mus musculus [1] was “Non-toxic”.
As for `O=C(Nc1ccc(-n2ncc3c(Br)cccc32)cc1)Nc1ccc(Cl)c(C(F)(F)F)c1`, the IC50 came to 7700 nM with MDA-MB-231; 1.3 µM in the data set with Bel-7402; 16.6 µM in the data set with SGC-7901; 2.5 µM with HepG2; 4 µM in the data set with HT-29; 1.7 µM in the data set on LoVo. Also, the results for the IC50 in the data set on OS-RC-2, in the data set with A549 and with NCI-H460 were 9.9 µM, 2.3 µM and 1300 nM, respectively.
Regarding `O=C(Nc1ccc(-n2ncc3c(F)cccc32)cc1)Nc1ccc(Cl)c(C(F)(F)F)c1`, the IC50 with MDA-MB-231 turned out to be 3100 nM; in the data set with Bel-7402, 16 µM; with SGC-7901, 32 µM; with HepG2, 29.5 µM; with HT-29 it was 8.2 µM; in the data set with LoVo it was 9.8 µM. For the same compound, the IC50 in the data set on OS-RC-2 turned out to be 32 µM; with A549, 3.8 µM; in the data set with NCI-H460, 3400 nM.
`Cc1cccc2c1cnn2-c1ccc(NC(=O)Nc2ccc(Cl)c(C(F)(F)F)c2)cc1`: the IC50 with MDA-MB-231 turned out to be 2300 nM; with Bel-7402, 6.7 µM; with SGC-7901 it was 14.2 µM; in the data set with HepG2 it was 4 µM; in the data set with HT-29, 32 µM; in the data set with LoVo, 3.9 µM. Besides, the IC50 with OS-RC-2 is 32 µM; in the data set on A549, 5.5 µM; in the data set with NCI-H460, 2500 nM.
In the case of `O=C(Nc1ccc(-n2ncc3ccccc32)cc1)Nc1ccc(Cl)c(C(F)(F)F)c1`, the IC50 with MDA-MB-231 is 5000 nM; in the data set with Bel-7402, 10.6 µM; in the data set on SGC-7901, above 32 µM; with HepG2, 8 µM; with HT-29 it was 18.2 µM; in the data set on LoVo, 8.7 µM. The IC50 stood at 32 µM in the data set with OS-RC-2, 9.9 µM in the data set on A549 and 5500 nM with NCI-H460.
`CNc1cccc2c1cnn2-c1ccc(NC(=O)Nc2ccc(Cl)c(C(F)(F)F)c2)cc1`: the IC50 worked out at 3600 nM with MDA-MB-231; 5 µM in the data set on Bel-7402; 6.9 µM with SGC-7901; 3 µM with HepG2; 5.9 µM in the data set with HT-29; 6.3 µM in the data set on LoVo. Further, the IC50 in the data set on OS-RC-2 was found to be 10.6 µM; with A549 it was 4.9 µM; in the data set with NCI-H460 it was 2600 nM.
Take `COc1cccc2c1cnn2-c1ccc(NC(=O)Nc2ccc(Cl)c(C(F)(F)F)c2)cc1`: the 50% inhibitory concentration (IC50) in the data set with MDA-MB-231 is 1200 nM; with Bel-7402, 2.9 µM; in the data set on SGC-7901, 29.8 µM; with HepG2, 4 µM; in the data set with HT-29 it was above 32 µM; in the data set on LoVo, above 32 µM. In addition, the IC50 in the data set with OS-RC-2 was 28.8 µM; in the data set on A549, 3.7 µM; with NCI-H460 it was 2200 nM.
Turning to `O=C(Nc1ccc(-n2ncc3c(C(F)(F)F)cccc32)cc1)Nc1ccc(C(F)(F)F)cc1`, the IC50 with MDA-MB-231 is 2000 nM; in the data set with Bel-7402, 1 µM; in the data set on SGC-7901, 4 µM; in the data set on HepG2, 1 µM; in the data set on HT-29, 3.3 µM; in the data set on LoVo it was 2.2 µM. For the same compound, the IC50 in the data set on OS-RC-2 was determined as 4 µM; with A549, 0.8 µM; in the data set on NCI-H460, 800 nM. The Activity entry in the data set with Mus musculus [1] was “Non-toxic”.
As to `O=C(Nc1ccc(-n2ncc3c(Cl)cccc32)cc1)Nc1ccc(C(F)(F)F)cc1`, the IC50 was 2700 nM in the data set on MDA-MB-231; 8 µM in the data set with Bel-7402; 6 µM in the data set on SGC-7901; 6.7 µM with HepG2; 1 µM in the data set with HT-29; 5.1 µM in the data set on LoVo. In addition, the IC50 with OS-RC-2 stood at 4.6 µM; in the data set on A549, 6 µM; in the data set with NCI-H460, 6800 nM.
Turning to `O=C(Nc1ccc(-n2ncc3cnccc32)cc1)Nc1ccc(Cl)c(C(F)(F)F)c1`, the concentration for half-maximal inhibition (IC50) is 16000 nM in the data set with MDA-MB-231; 2.7 µM in the data set with Bel-7402; 22.6 µM in the data set with SGC-7901; 4 µM in the data set with HepG2; 10.5 µM in the data set on HT-29; 8 µM in the data set on LoVo. The IC50 with OS-RC-2 is above 32 µM; in the data set with A549, 3.4 µM; in the data set on NCI-H460, 1400 nM.
With `O=C(Nc1ccc(-n2ncc3ccncc32)cc1)Nc1ccc(Cl)c(C(F)(F)F)c1`, the IC50 was above 32000 nM in the data set with MDA-MB-231; 4 µM in the data set on Bel-7402; above 32 µM with SGC-7901; 16 µM with HepG2; 29.5 µM in the data set with HT-29; 7.1 µM with LoVo. In addition, the figures for the IC50 with OS-RC-2, in the data set on A549 and in the data set with NCI-H460 were above 32 µM, 10.6 µM and 4800 nM, respectively.
On to `O=C(Nc1ccc(-n2ncc3cccnc32)cc1)Nc1ccc(Cl)c(C(F)(F)F)c1`, for which the IC50 in the data set on MDA-MB-231 is above 32000 nM; in the data set with Bel-7402, 20.9 µM; with SGC-7901, above 32 µM; with HepG2 it was above 32 µM; with HT-29, above 32 µM; in the data set on LoVo it was 32 µM. Besides, the IC50 in the data set on OS-RC-2 was above 32 µM; with A549, above 32 µM; with NCI-H460, 16600 nM.
On to `CNC(=O)c1cc(Oc2ccc(NC(=O)Nc3ccc(Cl)c(C(F)(F)F)c3)cc2)ccn1` [SORAFENIB], for which the Activity entry with Mus musculus [2] is reported as “Non-toxic”. Further, the IC50 in the data set on MDA-MB-231 was 2000 nM; in the data set with Bel-7402, 5.8 µM; in the data set with SGC-7901 it was 6.9 µM; in the data set on HepG2 it was 4 µM; in the data set on HT-29 it was 4 µM; with LoVo, 3.3 µM. Moreover, the IC50 worked out at 16 µM in the data set with OS-RC-2, 4 µM in the data set on A549 and 3900 nM with NCI-H460.
